Experimental data as given in paper PMC3983390 (Journal of medicinal chemistry, 2014).
Like-named read-outs stand apart in the source and are kept apart here. Values belong to the compound of their own block, whether it stands above or below them.

Legend:
6-OHDA lesioned rats = assay: In vivo rotational experiment with 6-OHDA unilaterally lesioned rats; design: species or system rat; details: for rotational activity in 6-OHDA lesioned rats / duration of rotation / total number of rotations: i.p.
In short: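 Rats (290–320 g) with a unilateral 6-OHDA lesion of the left medial forebrain bundle. Lesion confirmed by apomorphine challenges, including 0.05 mg/kg at 21 days post-lesion with contralateral rotations counted for 30 min. Test compound given i.p. at 5 or 10 μmol/kg; controls were vehicle and apomorphine reference. Contralateral (clockwise) rotations counted in harnessed rotometry chambers from dosing, in 30-min bins, over 7–12 h.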

hD3 receptor [1] = biological target: T1, hD3 receptor (Homo sapiens, UniProt P35462); details: GTPγS, compared with Emax of DA; cited from earlier work
rD2L receptor = rD2L receptor (Rattus norvegicus, UniProt P61169); details: read-out: Ki (nM), rD2L [3H]spiroperidol; HEK-293 cells; from previous ref 44; cited from earlier work
hD2 receptor [2] = biological target: T2, hD2 receptor (Homo sapiens, UniProt P14416); details: GTPγS, compared with Emax of DA; cited from earlier work
reserpine-treated rats = assay: Reversal of reserpine-induced hypolocomotion in rats; type: in vivo, rat; details: for reversal of akinesia (locomotor activity) in reserpine-treated rats: i.p., in DI water, 18 h after reserpine 5 mg/kg s.c.
In short: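 Male Sprague–Dawley rats (220–225 g) anaesthetised with isoflurane and given reserpine 5.0 mg/kg s.c. (acetic acid diluted in 5.5% glucose) or saline 18 h beforehand. After 1 h chamber acclimatisation, test compound (in water) given i.p. at 5 μmol/kg; reference agonist given s.c. Horizontal activity counted from infrared beam breaks for 6 h in 30-min bins. n = 4; mean ± SEM; one-way ANOVA with Dunnett vs saline controls.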

MN9D cells = assay: Neuroprotection against MPP+ toxicity in dopaminergic MN9D cells; type: cell-based, mouse; details: 1 h pretreatment, then cotreatment with 100 μM MPP+ for 24 h; MTT
In short: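 MN9D cells (mouse mesencephalic neuron × N18TG2 hybridoma) grown on poly-L-lysine in high-glucose DMEM with 10% serum and penicillin/streptomycin, 37 °C, 5% CO2. Seeded at 1 × 10^4 cells/well and equilibrated 40 h. Pretreated 1 h with test compound (0.001–20 μM; DMSO stock), then MPP+ added to 100 μM final for 24 h; controls 0.01% DMSO. MTT (0.5 mg/mL final) 3 h; formazan dissolved in DMSO/methanol 1:1; A570 minus A690. Three independent experiments, 4–6 replicates, mean ± SD; one-way ANOVA with Tukey vs MPP+.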

rD3 receptor = rD3 receptor (Rattus norvegicus, UniProt P19020); details: read-out: Ki (nM), rD3 [3H]spiroperidol; HEK-293 cells; from previous ref 44; cited from earlier work
[3] = DPPH radical scavenging assay; details: 20 to 250 μM drug, 200 μM DPPH, methanol, 30 °C, 25 min; Figure 2
In short: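 Test compound in methanol as 20–250 μM solutions (before mixing), combined 1:1 with 200 μM methanolic DPPH. Plate shaken at 30 °C for 25 min. Controls were methanol plus DPPH, with methanol alone as background and ascorbic acid as standard. Absorbance read at 517 nm. % scavenging = (A control − A sample)/A control × 100.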

hD3 receptor [4] = biological target: T1, hD3 receptor; assay: Stimulation of [35S]GTPγS binding to hD3 receptors expressed in CHO cells; type: biochemical; details: for agonist type at D3 receptor: GTPγS, compared with Emax of DA
hD2 receptor [5] = biological target: T2, hD2 receptor; assay: Stimulation of [35S]GTPγS binding to hD2 receptors expressed in CHO cells; type: biochemical; details: compared with Emax of DA

T2 sequence (P14416 whole entry): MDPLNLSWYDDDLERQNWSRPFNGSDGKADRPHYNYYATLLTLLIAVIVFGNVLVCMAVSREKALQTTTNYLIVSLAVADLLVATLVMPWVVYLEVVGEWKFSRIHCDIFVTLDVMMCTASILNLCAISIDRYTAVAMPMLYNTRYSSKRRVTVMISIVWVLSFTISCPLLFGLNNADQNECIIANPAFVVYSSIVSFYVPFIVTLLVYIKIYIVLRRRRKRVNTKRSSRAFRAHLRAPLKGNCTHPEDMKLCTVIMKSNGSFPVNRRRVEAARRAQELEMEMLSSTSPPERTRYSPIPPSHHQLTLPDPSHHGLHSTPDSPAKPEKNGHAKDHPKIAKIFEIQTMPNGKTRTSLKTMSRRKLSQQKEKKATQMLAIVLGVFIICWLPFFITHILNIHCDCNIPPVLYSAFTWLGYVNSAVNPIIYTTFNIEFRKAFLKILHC
T1 sequence (P35462 whole entry): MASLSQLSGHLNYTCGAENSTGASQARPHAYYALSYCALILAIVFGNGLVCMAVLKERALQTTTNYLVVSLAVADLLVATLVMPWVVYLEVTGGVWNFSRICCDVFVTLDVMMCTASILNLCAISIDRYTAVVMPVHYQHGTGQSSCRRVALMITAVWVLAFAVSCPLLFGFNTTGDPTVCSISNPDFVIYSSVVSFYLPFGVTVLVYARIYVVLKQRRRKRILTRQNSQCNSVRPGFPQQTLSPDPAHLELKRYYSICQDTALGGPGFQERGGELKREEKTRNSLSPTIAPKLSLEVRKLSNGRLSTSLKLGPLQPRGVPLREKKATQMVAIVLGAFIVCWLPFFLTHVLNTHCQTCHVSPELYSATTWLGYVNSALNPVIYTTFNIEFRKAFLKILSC
Chain of rD3 receptor (P19020 whole entry): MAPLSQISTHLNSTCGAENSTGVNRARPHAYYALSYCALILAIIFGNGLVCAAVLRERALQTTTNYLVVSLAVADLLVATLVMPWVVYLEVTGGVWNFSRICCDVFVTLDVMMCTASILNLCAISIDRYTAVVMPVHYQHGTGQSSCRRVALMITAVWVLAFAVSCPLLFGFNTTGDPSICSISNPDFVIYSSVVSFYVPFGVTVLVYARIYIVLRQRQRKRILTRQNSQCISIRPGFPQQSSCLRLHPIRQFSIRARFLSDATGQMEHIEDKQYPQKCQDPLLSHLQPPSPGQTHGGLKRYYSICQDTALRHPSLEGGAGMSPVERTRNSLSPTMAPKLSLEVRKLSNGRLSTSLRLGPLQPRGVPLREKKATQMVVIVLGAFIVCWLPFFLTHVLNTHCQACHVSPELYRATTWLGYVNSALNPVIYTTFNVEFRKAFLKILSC
Chain of rD2L receptor (P61169 whole entry): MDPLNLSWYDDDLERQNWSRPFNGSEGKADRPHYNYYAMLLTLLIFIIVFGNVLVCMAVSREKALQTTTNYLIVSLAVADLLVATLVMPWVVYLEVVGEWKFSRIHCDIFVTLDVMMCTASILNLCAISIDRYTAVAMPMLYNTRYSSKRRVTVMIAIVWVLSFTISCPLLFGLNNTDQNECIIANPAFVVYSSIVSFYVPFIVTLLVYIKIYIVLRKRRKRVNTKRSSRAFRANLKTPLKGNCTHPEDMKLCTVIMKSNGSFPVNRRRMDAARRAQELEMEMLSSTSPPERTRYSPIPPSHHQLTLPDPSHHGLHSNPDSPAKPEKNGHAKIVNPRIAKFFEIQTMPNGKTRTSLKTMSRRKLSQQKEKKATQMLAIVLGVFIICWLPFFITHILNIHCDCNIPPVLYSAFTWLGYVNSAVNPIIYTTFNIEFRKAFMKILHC

Compound: CN1CCc2cccc3c2[C@H]1Cc1ccc(O)c(O)c1-3 [apomorphine, reference compound]
- average contralateral rotation (6-OHDA lesioned rats; apomorphine 0.05 mg/kg, 21 days postlesion, recorded for 30 min): > 250

Compound: CCCN(CCN1CCN(c2ccc(-c3ccccc3)cc2)CC1)[C@H]1CCc2nc(N)sc2C1 [Compound 1a, (−)-N6-(2-(4-(Biphenyl-4-yl)piperazin-1-yl)-ethyl)-N6-propyl-4,5,6,7-tetrahydrobenzo[d]thiazole-2,6-diamine]
- agonist type at D3 receptor (hD3 receptor [1]): full agonist
- Ki (rD2L receptor): 186 ± 34 nM
- rotational activity in 6-OHDA lesioned rats (6-OHDA lesioned rats): failed to show any in vivo activity
- agonist type at D2 receptor (hD2 receptor [2]): full agonist
- reversal of akinesia (locomotor activity) in reserpine-treated rats (reserpine-treated rats; 5 μmol/kg): failed to produce any significant effect in reversing akinesia
- reversal of akinesia in reserpine-treated rats (reserpine-treated rats; dissolved in 10% beta-hydroxy cyclodextrin solution, 5 μmol/kg i.p.): more effective
- protection of MN9D cells from MPP+ induced toxicity (MN9D cells): able to protect the MN9D cells in a dose-dependent manner
- Ki (rD3 receptor): 2.1 ± 0.34 nM

Compound: CCCN(CCC)CCc1cccc2c1CC(=O)N2 [ropinirole, Ropinirole, reference compound]
- DPPH radical scavenging (antioxidant) activity [3]: poor activity
- duration of action in 6-OHDA lesioned rats (6-OHDA lesioned rats; 10 μmol/kg): much shorter duration of action
- duration of action in reserpine-treated rats (reserpine-treated rats; 5 μmol/kg, s.c., compared to the test compounds): much shorter duration of action

Compound: CCCN(CCN1CCN(c2ccc(-c3cccc(O)c3)cc2)CC1)[C@H]1CCc2c(O)cccc2C1 [(−)-11, (S)-6-((2-(4-(3′-Hydroxybiphenyl-4-yl)piperazin-1-yl)ethyl)-(propyl)amino)-5,6,7,8-tetrahydronaphthalen-1-ol]
- DPPH radical scavenging (antioxidant) activity [3]: less antioxidant activity in this assay than (−)-9b

- less potent at D3 receptor in comparison to 1a (hD3 receptor [4]; GTPγS EC50): 2 fold
- agonist type at D3 receptor (hD3 receptor [4]): partial agonist
- agonist type at D2 receptor (hD2 receptor [5]): full agonist
Compound: CCCN(CCN1CCN(c2ccc(-c3cccc(OC)c3)cc2)CC1)[C@H]1CCc2nc(N)sc2C1 [Compound (−)-8b, (S)-N6-(2-(4-(3′-Methoxybiphenyl-4-yl)piperazin-1-yl)ethyl)-N6-propyl-4,5,6,7-tetrahydrobenzo[d]thiazole-2,6-diamine]
- duration of rotation (6-OHDA lesioned rats; 5 μmol/kg): more than 7 h
- total number of rotations (6-OHDA lesioned rats; 5 μmol/kg): 3333 rotations
- duration of rotation (6-OHDA lesioned rats; 10 μmol/kg): more than 10 h
- total number of rotations (6-OHDA lesioned rats; 10 μmol/kg): 5866 rotations
- rotational activity in 6-OHDA lesioned rats (6-OHDA lesioned rats): produced potent rotational activity in a dose-dependent manner
- reversal of akinesia (locomotor activity) in reserpine-treated rats (reserpine-treated rats; 5 μmol/kg): highly efficacious in reversing akinesia
- protection of MN9D cells from MPP+ induced toxicity (MN9D cells): did not show any neuroprotection

- increase in D3 functional potency in comparison to 1a (hD3 receptor [4]; GTPγS EC50): 15 fold
- increase in functional selectivity (D2/D3) in comparison to 1a (hD3 receptor [4]; GTPγS EC50 ratio): 7 fold
- agonist type at D3 receptor (hD3 receptor [4]): full agonist
- agonist type at D2 receptor (hD2 receptor [5]): full agonist
Compound: CCCN(CCN1CCN(c2ccc(-c3cccc(O)c3)cc2)CC1)[C@H]1CCc2nc(N)sc2C1 [Compound (−)-9b, (S)-4′-(4-(2-((2-Amino-4,5,6,7-tetrahydrobenzo[d]thiazol-6-yl)(propyl)amino)ethyl)piperazin-1-yl)biphenyl-3-ol]
- duration of rotation (6-OHDA lesioned rats; 5 μmol/kg): more than 7 h
- total number of rotations (6-OHDA lesioned rats; 5 μmol/kg): 1839 rotations
- duration of rotation (6-OHDA lesioned rats; 10 μmol/kg): more than 10 h
- total number of rotations (6-OHDA lesioned rats; 10 μmol/kg): 2653 rotations
- rotational activity in 6-OHDA lesioned rats (6-OHDA lesioned rats): produced potent rotational activity in a dose-dependent manner
- reversal of akinesia (locomotor activity) in reserpine-treated rats (reserpine-treated rats; 5 μmol/kg): highly efficacious in reversing akinesia
- protection of MN9D cells from MPP+ induced toxicity (MN9D cells): able to protect the MN9D cells in a dose-dependent manner

Compound: O=C1O[C@H]([C@@H](O)CO)C(O)=C1O [ascorbic acid]
- DPPH radical scavenging (antioxidant) activity [3]: inhibited DPPH radical activity dose dependently
